Consider 97 compounds from ChEMBL document CHEMBL4513216, “Probing the Open Global Health Chemical Diversity Library for Multistage-Active Starting Points for Next-Generation Antimalarials” (ACS Infect Dis, 2020).

The data set in a line: Toxicity liver stage against HepG2, at 10uM. Format: cell-based. The arrangement: test concentration 10 uM, cell line HepG2-A16-CD81EGFP. As to conditions: human, HepG2-A16-CD81EGFP cells; read-out: INHIBITION
In outline: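 Uninfected HepG2-A16-CD81EGFP cells, 3 × 10^3 per well, 1536-well, plated on prespotted compound at 10 μM final, parasite-free screening media added to match infected plates; puromycin 10 μM positive, DMSO 0.5% negative; run in parallel with 48 h PbLuc assay at 37 °C, 5% CO2; viability by CellTiter-Glo luminescence, normalized to controls.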
As for `Cc1c(CN2CCCCC2)c(O)n(CCCO)c(=O)c1C#N`, the cytotoxicity at 10 µM was -5.03%.

In the case of `CCc1c(C(=O)NCC2CCS(=O)(=O)C2)cnn1-c1ccc(C)cc1` (configuration not stated), the cytotoxicity at 10 µM is -6.69%. Next, `Fc1ccc(OCc2nnc([C@H]3CCN(Cc4ccncc4)C3)o2)cc1`: -1.81%; `CCCNC(=O)C[C@@H]1CCN(C(=O)c2cccnc2)C[C@@H]1CC`: -0.171%; `O=C1CO[C@H]2CN(Cc3ccc(F)c(F)c3)C[C@H]2N1`: -2.49%. Next, `Cc1ccc(C)c(-n2ncc(C(=O)NCC3COC(C)(C)O3)c2N)c1` (configuration not stated): -4.06%; `C1CC(CN2CC[C@@H]3O[C@@H](c4nnc(C5CC5)o4)C[C@H]3C2)CCO1`: 5.35%. For the compound `CC[C@@H]1N(Cc2ccccn2)CCC[C@]12CCC(=O)N2CCOC`, the cytotoxicity at 10 µM stood at 8.01%. `Cc1ccc(N2CCOCC3(CCCN(c4ncc(F)cn4)C3)C2)nn1` (configuration not stated): the cytotoxicity at 10 µM is -123%. `O=S(=O)(NCC1(O)CCOc2ccccc21)c1cccs1` (configuration not stated): the cytotoxicity at 10 µM is -16.8%. Take `COCCCNC(=O)Cn1c(-c2cccc(Cl)c2)nc(C)cc1=O`: the cytotoxicity at 10 µM was -8.41%.

Turning to `Cn1nccc1C(=O)NCCN1CCC(O)(c2ccc(F)cc2)CC1`, the cytotoxicity at 10 µM was 1.09%. For the compound `NC(=O)c1cnn2c(C3CCN(CCO)CC3)ccnc12`, the cytotoxicity at 10 µM turned out to be 0.695%. `CN1CCC(NC(=O)C2CN(c3cncnc3)CCO2)CC1` (configuration not stated): the cytotoxicity at 10 µM is -32.5%. As to `CCc1nnc(Nc2cccc(C3CCN(CC4CC4)CC3)n2)s1`, the cytotoxicity at 10 µM was -26.8%. `Cc1ccc(=O)n(CC2(O)CCN(Cc3cnc(N(C)C)nc3)CC2)n1`: the cytotoxicity at 10 µM was -26%. Take `O=C(O)c1cc(Br)cnc1OCC1CC1`: the cytotoxicity at 10 µM worked out at 6.43%. Take `CCc1ccccc1OCC(=O)Nc1ccnc(OCCN(C)C)c1`: the cytotoxicity at 10 µM is 17.8%. With `CN(c1cccnc1N1CCCC1)S(=O)(=O)c1cccs1`, the cytotoxicity at 10 µM turned out to be 20.4%. Next, `CNC(=O)Cc1ccc(NC(=O)NCC(C)c2ncc(C)s2)cc1` (configuration not stated): -14.4%; `COc1ccc(CNC(c2cccc(F)c2)c2cnn(C)c2)cc1` (configuration not stated): 4.91%. As for `CCCC(O)CNc1cncc(Br)c1` (configuration not stated), the cytotoxicity at 10 µM worked out at 22.2%. Regarding `CCOc1ncccc1CNS(=O)(=O)c1ccc2c(c1)CCO2`, the cytotoxicity at 10 µM was 7.95%. As to `Cc1nnc(NC(=O)NCc2ccc(N3CCNC(=O)C3)cc2)s1`, the cytotoxicity at 10 µM is -1.26%. For `O=C(CCc1ccsc1)NCC1CCN(Cc2cccs2)CC1`, the cytotoxicity at 10 µM was determined as 12.9%. With `Cc1ccc(S(C)(=O)=O)cc1C(=O)N(C)Cc1ccco1`, the cytotoxicity at 10 µM came out at 0.0194%. For `Cc1ccc(CNC(=O)NC2CCCN(c3ncccn3)C2)n1C` (configuration not stated), the cytotoxicity at 10 µM turned out to be 5.23%. Turning to `CN(CCc1ccncc1)C1CCCN(Cc2noc(C3CC3)n2)C1` (configuration not stated), the cytotoxicity at 10 µM was found to be 8.66%. On to `Cc1nn(C)c(N2CCOCC2)c1CNC(c1ccccc1)C1CC1` (configuration not stated), for which the cytotoxicity at 10 µM stood at 4.45%. Next, `CCS(=O)(=O)N1CCC(Oc2ccc(C#N)cc2)CC1`: 16.8%; `Cc1cc(F)ccc1N1CCCC(NC2CCSCC2)C1=O` (configuration not stated): 1.07%; `CCCS(=O)(=O)N(C)C(=O)CCc1ccccc1`: 4.83%. With `OC(COCc1ccco1)CSc1nnc2ccccn12` (configuration not stated) the figure was 3.55%; with `COc1cccc(S(=O)(=O)CCNC(C)Cn2cccn2)c1` (configuration not stated), -3.34%. As for `CNC(=O)COc1ccccc1CNCc1c(C)noc1C`, the cytotoxicity at 10 µM was found to be 2.32%. On to `O=C(NCCCOCC1CC1)Nc1ccc(F)cc1`, for which the cytotoxicity at 10 µM came to 3.09%. With `CCOCCNC(=O)c1ccc(OC)cc1I`, the cytotoxicity at 10 µM came to 6.53%.

Regarding `Cc1cc(C)c(CNc2ncnc3ccccc23)c(=O)[nH]1`, the cytotoxicity at 10 µM was 17.6%.

Take `Cc1cnc(NC2CCN(CC(=O)Nc3ccccc3)CC2)nc1C`: the cytotoxicity at 10 µM is -5.47%. Take `CCOCCn1nnc(C2(NC(=O)c3ccccc3)CCCC2)n1`: the cytotoxicity at 10 µM came to 21.9%. Turning to `Cc1cc(C)n(CC(=O)N2CCC(c3nc(C)no3)CC2)n1`, the cytotoxicity at 10 µM was 1.2%.

For the compound `CC(C1CC1)N(C(=O)NCCCn1nc2ccccn2c1=O)C1CC1` (configuration not stated), the cytotoxicity at 10 µM was -21.4%. For the compound `Cn1cc(-c2ncnc3c2CCN(C(=O)c2cscn2)CC3)cn1`, the cytotoxicity at 10 µM amounted to 1.15%.

On to `CCOCC1CN(C(=O)c2cccs2)Cc2cnn(CC3CC3)c21` (configuration not stated), for which the cytotoxicity at 10 µM is -1%. In the case of `c1ccc(CN2CCc3ncnc(-c4cncnc4)c3CC2)nc1`, the cytotoxicity at 10 µM was -68.3%. With `CC[C@H](CO)NC(=O)c1coc(COc2ccccc2F)n1` the figure was 5.21%; with `O=C(c1ccc(-c2ccsc2)nc1)N1CCCN(C2CCCCC2)CC1`, 6.67%; with `CN1CC2(CCN(C(=O)c3cc(-n4cccn4)ccc3Cl)CC2)OC1=O`, 2.3%.

With `Cc1ncsc1CCC(=O)N(C)Cc1nc2ccccc2n1C`, the cytotoxicity at 10 µM was -143%. For `Cn1nccc1C(=O)N1CCN(C(=O)C2CC2)[C@@H]2CS(=O)(=O)C[C@@H]21`, the cytotoxicity at 10 µM was 3.11%. As to `O=C(O)[C@H]1C[C@H](C(=O)NC2CC2)CN(Cc2ccc(-c3cc[nH]n3)s2)C1`, the cytotoxicity at 10 µM is 2.89%. In the case of `COc1cccc2c1OCC(Cc1cnc(N)c(C)c1)C2` (configuration not stated), the cytotoxicity at 10 µM came out at 3.36%. On to `CCN(Cc1ccncc1)Cc1c[nH]nc1-c1ccc(F)cc1`, for which the cytotoxicity at 10 µM was -5.83%. Next, `Cc1nc(C(=O)N(Cc2c(C)nn(C)c2C)C(C)C)cs1`: 3.57%; `Cc1nc(C)n(CC(C)C(=O)N2CCC(CN3CCOCC3)CC2)n1` (configuration not stated): 0.635%.

Consider `CCc1nn(C)c(Cl)c1CN1C[C@H](NC(=O)CCO)[C@@H](C(C)C)C1`, for which the cytotoxicity at 10 µM worked out at 11.1%.

Regarding `O=C(C1CC1)N1CCN(C(=O)CSc2ccccn2)[C@H]2CS(=O)(=O)C[C@H]21`, the cytotoxicity at 10 µM was -24.6%. With `CC(C)[C@@H]1CN(CCOc2ccc(Cl)cc2)C[C@H]1NS(C)(=O)=O`, the cytotoxicity at 10 µM was -52.4%. `COCc1noc(CN2C(=O)OC[C@@H]2C(C)C)n1`: the cytotoxicity at 10 µM was -11.8%. With `Cc1nnc(SCCNC(=O)Cn2cnc3ccccc3c2=O)s1` the figure was 4.79%; with `O=C(Cc1c[nH]c2ccccc12)NCC1CCN(Cc2c[nH]cn2)C1` (configuration not stated), 2.34%. With `CCOCC(O)c1nc2c([nH]1)CC(C)(C)CNC2=O` (configuration not stated) the figure was 4.71%; with `CCc1cnc(N)nc1NCCCn1nc(C)nc1C`, -1.37%; with `Cc1ccc(C(=O)N2CCC3(CCC(=O)N(CCN(C)C)C3)CC2)nc1`, -1.62%.

For the compound `COCCCC1(CO)CCCN(CCc2ccccc2)C1` (configuration not stated), the cytotoxicity at 10 µM is -9.99%. Turning to `CCn1nccc1C(=O)NC(Cn1cccn1)C(C)(C)C` (configuration not stated), the cytotoxicity at 10 µM is -9.24%. As to `O=C(c1cc[nH]n1)N1CCCC(c2cccc(-n3ccnc3)n2)C1` (configuration not stated), the cytotoxicity at 10 µM came to 6.88%. Consider `CCc1ccsc1C(=O)NCCn1nc2ccccn2c1=O`, for which the cytotoxicity at 10 µM is -12.2%. As for `c1cnn(CC2CCCCN2c2ncnc3ccsc23)c1` (configuration not stated), the cytotoxicity at 10 µM was -13.9%.

Turning to `Cc1cc(NC(=O)CN2CCN(c3nccs3)C(C)C2)on1` (configuration not stated), the cytotoxicity at 10 µM was -5.35%. Consider `Cc1n[nH]c(C)c1NC(=O)CN1CCN(c2nccs2)C(C)C1` (configuration not stated), for which the cytotoxicity at 10 µM was -17.6%. As to `Cc1cnn(C2CCCN(C(=O)c3cccc(-n4cnnn4)c3)C2)c1` (configuration not stated), the cytotoxicity at 10 µM was -8.77%. On to `CCCNC(=O)CCOc1cccc(F)c1`, for which the cytotoxicity at 10 µM turned out to be 4.75%. With `Cc1nc(C2CCCN(C(=O)c3c[nH]c(C(C)C)n3)C2)no1` (configuration not stated) the figure was -7.52%; with `NC(=O)C1CCN(C(=O)CCCc2nnc(-c3ccccc3)o2)C1` (configuration not stated), -19.8%. Consider `Cc1ncsc1C(=O)NC1CCN(CCC#N)CC1`, for which the cytotoxicity at 10 µM was -8.87%. As to `Cc1nnc(NC(=O)CN2CCc3c(nc(C4CC4)n3C)C2)s1`, the cytotoxicity at 10 µM was -8.51%.

For `O=C(NCCOCC(F)(F)F)c1ccc(-c2ccccc2)[nH]c1=O`, the cytotoxicity at 10 µM was -13.9%. Regarding `CC(C)c1nccn1C1CCCN(C(=O)C2=NN(C)C(=O)CC2)C1` (configuration not stated), the cytotoxicity at 10 µM is -24.6%. On to `CC(Cn1cccn1)NC(=O)N1CCCN(Cc2cccs2)CC1` (configuration not stated), for which the cytotoxicity at 10 µM is -13.5%. As to `COc1ccc(NC(=O)N2CCCC2c2ccncc2)cn1` (configuration not stated), the cytotoxicity at 10 µM was determined as 0.165%. With `Cc1cc(C[S+]([O-])CC(=O)Nc2c(C)cccc2C)no1` (configuration not stated) the figure was -9.65%; with `Cc1nn(C)c(N2CCOCC2)c1CNC(c1cccs1)C(C)C` (configuration not stated), -2.53%; with `CCC1c2ccsc2CCN1C(=O)NCc1ccccn1` (configuration not stated), -4.51%.

In the case of `O=C1C(NCc2nnc3n2CCCC3)CCN1c1ccccc1` (configuration not stated), the cytotoxicity at 10 µM is -11.2%. As to `Cc1cc(C)c(CNC(=O)NCC2CCCN2C)c(=O)[nH]1` (configuration not stated), the cytotoxicity at 10 µM was -2.14%.

For `COCC(=O)NC(C)Cc1cccc(Br)c1` (configuration not stated), the cytotoxicity at 10 µM is -8.21%. As to `CCc1nnc2n1CCN(CCS(=O)(=O)c1ccccc1)C2`, the cytotoxicity at 10 µM is -11.6%. Take `COc1cccc(CCC(=O)N2CCC[C@@H](N)[C@@H]2c2ccccc2F)c1`: the cytotoxicity at 10 µM was 8.3%. On to `Cc1ccc(CN2CCC(O)(Cn3nc(-c4cccs4)oc3=O)CC2)o1`, for which the cytotoxicity at 10 µM was 8.52%. With `NCC1CCC(c2c(C(N)=O)sc3ccccc23)CC1` (configuration not stated) the figure was 1.52%; with `Cn1cc(CN2CCn3cc(CNC(=O)C4CCC4)nc3C2)cn1`, -6.66%; with `O=C1[C@H]2CN(Cc3cccs3)C[C@H]2CN1c1ccsc1`, -79%. As for `CC(=O)N1CCC2(CC1)COC(COCc1ccccn1)C2` (configuration not stated), the cytotoxicity at 10 µM was -114%. On to `CN(C)CCn1c2c(ccc1=O)CC(NC(=O)c1cnccn1)CC2` (configuration not stated), for which the cytotoxicity at 10 µM was -2.4%. Next, `O=C(c1ccncc1)N1CCC2(CC1)CCN(Cc1ccccn1)C2=O`: -3.18%; `O=C(c1ccco1)N1C2CCC(O)(CC2)C1CO` (configuration not stated): 6.88%.
